Results as given in ChEMBL document CHEMBL1135402, “New serotonin 5-HT(2A), 5-HT(2B), and 5-HT(2C) receptor antagonists: synthesis, pharmacology, 3D-QSAR, and molecular modeling of (aminoalkyl)benzo and heterocycloalkanones” (J Med Chem, 2002).

Legend:
[1] = molecular target: T1, 5-hydroxytryptamine receptor 2A (Rattus norvegicus, UniProt P14842); experiment: Inhibitory constant on 5-hydroxytryptamine 2A receptor of Rat frontal cortex; format: tissue-based
[2] = molecular target: Serotonin receptor 2a and 2c (5HT2A and 5HT2C) (Rattus norvegicus) (UniProt P08909+P14842); experiment: Selectivity ratio towards Ki of 5-hydroxytryptamine 2A receptor to 5-hydroxytryptamine 2C receptor; format: protein assay
[3] = molecular target: T1, 5-hydroxytryptamine receptor 2A; experiment: Negative log concentration of antagonist on 5-hydroxytryptamine 2A receptor in rat thoracic aorta; format: functional, tissue-based; details: read-out: pA2 (converted)
[4] = molecular target: T2, 5-hydroxytryptamine receptor 2B (Rattus norvegicus, UniProt P30994); experiment: Negative log concentration of antagonistic compound was determined on 5-hydroxytryptamine 2B receptor of Rat stomach fundus; format: functional, tissue-based; details: read-out: pA2 (converted)
Summary of the method: (§1)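 Rat stomach fundus strips equilibrated 1 h under 1 g load; isometric contractions to cumulative 5-HT (0.01 nM–10 μM) in organ bath. Control curves, then antagonist preincubated before test curve; pA2 from EC50 shift at one antagonist concentration, […].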

[5] = molecular target: 5-hydroxytryptamine receptor 2A (Homo sapiens, UniProt P28223); experiment: Inhibitory constant for human 5-hydroxytryptamine 2A receptor transfected in to CHO cells; format: cell-based
Summary of the method: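 CHO cells stably expressing cloned human 5-HT2A, grown 24 h in dialyzed FCS before harvest; membranes in 50 mM Tris-HCl pH 7.5. […] Ki from IC50 by Cheng–Prusoff.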

[6] = molecular target: T3, 5-hydroxytryptamine receptor 2C (Homo sapiens, UniProt P28335); experiment: Inhibitory constant on human 5-hydroxytryptamine 2C receptor transfected in to HeLa cells; format: cell-based
T3 sequence (P28335 whole entry): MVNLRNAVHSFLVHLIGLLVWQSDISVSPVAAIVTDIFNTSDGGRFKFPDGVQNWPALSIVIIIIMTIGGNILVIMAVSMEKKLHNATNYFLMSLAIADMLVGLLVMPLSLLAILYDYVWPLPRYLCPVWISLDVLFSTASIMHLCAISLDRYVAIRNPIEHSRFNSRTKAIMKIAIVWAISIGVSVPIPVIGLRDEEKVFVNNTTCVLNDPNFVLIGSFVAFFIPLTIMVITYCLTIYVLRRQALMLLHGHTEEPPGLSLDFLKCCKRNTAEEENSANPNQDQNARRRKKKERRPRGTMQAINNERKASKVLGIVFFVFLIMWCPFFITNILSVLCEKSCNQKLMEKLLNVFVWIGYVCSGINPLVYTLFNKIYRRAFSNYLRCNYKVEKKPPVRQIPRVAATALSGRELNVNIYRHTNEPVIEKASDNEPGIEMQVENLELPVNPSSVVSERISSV
Summary of the method: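 HeLa cells stably expressing cloned human 5-HT2C, grown 24 h in dialyzed FCS; membranes as for human 5-HT2A. [3H]mesulergine (2 nM final) competition, nonspecific with 1 μM mianserine, 1 h at room temperature; GF/B filtration, scintillation counting. Ki via Cheng–Prusoff.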

[7] = molecular target: 5-hydroxytryptamine receptor 2C (Bos taurus); experiment: Inhibitory constant was determined on 5-hydroxytryptamine 2C receptor of Bovine choroid plexus
[8] = molecular target: T1, 5-hydroxytryptamine receptor 2A; experiment: Negative log concentration of antagonistic compound was determined on 5-hydroxytryptamine 2A receptor of Rat thoracic aorta; format: functional, tissue-based; details: read-out: pA2 (converted)
Summary of the method: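 Denuded thoracic aorta rings (4 mm) from male Sprague–Dawley rats (250–350 g), 2 g tension in Krebs organ bath; isometric contraction. Sensitized with 10 μM 5-HT, then cumulative 5-HT curves (30 nM–100 μM) alternating with 60 min equilibration; two matching control runs, then antagonist added 20 min before end of equilibration. Single-concentration method: […].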

[9] = molecular target: T2, 5-hydroxytryptamine receptor 2B; experiment: Antagonistic activity on 5-hydroxytryptamine 2B receptor of Rat stomach fundus;ND is not determined; format: functional, tissue-based; details: read-out: pA2 (converted); summary of the method: as §1

Sequence of Serotonin receptor 2a and 2c (5HT2A and 5HT2C) (Rattus norvegicus) (P08909 whole entry, looked up): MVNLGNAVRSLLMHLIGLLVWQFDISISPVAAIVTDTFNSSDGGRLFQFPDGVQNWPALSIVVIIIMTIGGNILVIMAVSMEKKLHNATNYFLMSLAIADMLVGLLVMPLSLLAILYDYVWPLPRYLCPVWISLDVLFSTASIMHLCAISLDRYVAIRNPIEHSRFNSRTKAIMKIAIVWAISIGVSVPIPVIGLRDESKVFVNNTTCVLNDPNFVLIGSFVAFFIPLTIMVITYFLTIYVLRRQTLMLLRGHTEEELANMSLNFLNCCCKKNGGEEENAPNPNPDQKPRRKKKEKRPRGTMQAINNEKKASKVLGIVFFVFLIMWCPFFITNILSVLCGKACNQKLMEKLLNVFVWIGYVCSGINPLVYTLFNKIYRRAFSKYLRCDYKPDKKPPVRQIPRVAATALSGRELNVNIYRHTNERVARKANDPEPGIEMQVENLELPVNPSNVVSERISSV
Sequence of Serotonin receptor 2a and 2c (5HT2A and 5HT2C) (Rattus norvegicus) (P14842 whole entry, looked up): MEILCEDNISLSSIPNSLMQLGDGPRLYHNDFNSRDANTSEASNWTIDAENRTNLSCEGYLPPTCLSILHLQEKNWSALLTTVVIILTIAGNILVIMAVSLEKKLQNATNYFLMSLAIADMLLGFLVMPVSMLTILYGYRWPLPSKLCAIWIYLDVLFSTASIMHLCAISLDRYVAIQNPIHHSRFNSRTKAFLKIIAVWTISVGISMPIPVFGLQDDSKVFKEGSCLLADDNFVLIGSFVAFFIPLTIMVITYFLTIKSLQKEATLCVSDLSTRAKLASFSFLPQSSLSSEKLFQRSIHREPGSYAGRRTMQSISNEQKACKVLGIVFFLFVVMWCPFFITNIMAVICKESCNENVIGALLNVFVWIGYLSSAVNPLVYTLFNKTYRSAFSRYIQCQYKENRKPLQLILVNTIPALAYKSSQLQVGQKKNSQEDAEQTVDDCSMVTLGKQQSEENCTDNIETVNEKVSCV
Sequence of 5-hydroxytryptamine receptor 2A (Homo sapiens, UniProt P28223) (P28223 whole entry): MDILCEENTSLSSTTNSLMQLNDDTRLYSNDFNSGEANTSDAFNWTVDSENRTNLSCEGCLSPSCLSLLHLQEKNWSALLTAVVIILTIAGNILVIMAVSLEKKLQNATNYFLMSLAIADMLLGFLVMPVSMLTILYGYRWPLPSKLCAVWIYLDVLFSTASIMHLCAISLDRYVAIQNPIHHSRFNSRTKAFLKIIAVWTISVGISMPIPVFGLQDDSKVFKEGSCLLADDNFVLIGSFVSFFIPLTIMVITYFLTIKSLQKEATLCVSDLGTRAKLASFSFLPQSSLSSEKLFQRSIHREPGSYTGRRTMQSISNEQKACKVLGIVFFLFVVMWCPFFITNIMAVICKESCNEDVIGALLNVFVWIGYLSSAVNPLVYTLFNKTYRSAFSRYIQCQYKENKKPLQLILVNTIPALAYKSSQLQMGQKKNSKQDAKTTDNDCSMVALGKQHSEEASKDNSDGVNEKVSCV
T1 sequence (P14842 whole entry): as the sequence (P14842 whole entry, looked up) above
T2 sequence (P30994 whole entry): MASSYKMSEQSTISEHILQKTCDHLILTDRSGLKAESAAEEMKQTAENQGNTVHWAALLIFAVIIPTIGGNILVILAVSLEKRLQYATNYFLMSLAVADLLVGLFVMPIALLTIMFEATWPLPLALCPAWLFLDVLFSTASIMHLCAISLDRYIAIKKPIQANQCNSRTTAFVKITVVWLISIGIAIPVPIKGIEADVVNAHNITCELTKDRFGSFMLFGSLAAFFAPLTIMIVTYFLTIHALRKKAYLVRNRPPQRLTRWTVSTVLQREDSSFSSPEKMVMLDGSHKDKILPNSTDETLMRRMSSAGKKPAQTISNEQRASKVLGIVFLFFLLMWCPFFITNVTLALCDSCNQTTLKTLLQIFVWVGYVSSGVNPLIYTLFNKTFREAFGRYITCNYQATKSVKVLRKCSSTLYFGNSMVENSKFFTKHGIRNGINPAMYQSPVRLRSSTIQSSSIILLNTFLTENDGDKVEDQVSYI

SMILES	Ki [1] [nM]	Ratio [2]	Kb [3] [nM]	other results
O=C(c1ccc(F)cc1)C1CCN(CCC2CCc3occc3C2=O)CC1 (configuration not stated)	19.5	18	26.3	–
O=C1c2ccsc2CCC1CCN1CCC(c2noc3cc(F)ccc23)CC1 (configuration not stated)	–	–	0.135	–
O=C(CCCN1CCN(CC2CC(=O)c3ccsc3C2)CC1)c1ccc(F)cc1 (configuration not stated)	–	–	16.2	–
O=C1CC(CN2CCN(c3ncccn3)CC2)Cc2occc21 (configuration not stated)	> 10000	1	–	Kb [4]: 977 nM
COc1ccccc1N1CCN(CC2CC(=O)c3ccsc3C2)CC1 (configuration not stated)	–	–	1260	–
CCc1c(C)[nH]c2c1C(=O)CC(CN1CCC(c3noc4cc(F)ccc34)CC1)C2 (configuration not stated)	4.27	89	–	–
CCc1c(C)[nH]c2c1C(=O)CC(CN1CCC(C(=O)c3ccc(F)cc3)CC1)C2 (configuration not stated)	8.71	4.1	–	–
O=C(c1ccc(F)cc1)C1CCN(CCC2CCCc3ccccc3C2=O)CC1 (configuration not stated)	–	–	178	–
O=C1CC(CN2CCN(c3ccccn3)CC2)c2ccccc21 (configuration not stated)	> 10000	0.027	–	–
COc1ccccc1N1CCN(CCC2Cc3ccccc3C2=O)CC1 (configuration not stated)	195	1.5	158	–
O=C1c2ccoc2CCC1CCN1CCC(c2noc3cc(F)ccc23)CC1 (configuration not stated)	1.07	65	0.562	Ki [5]: 0.724 nM; Ki [6]: 34.7 nM
O=C(c1ccc(F)cc1)C1CCN(CCC2Cc3sccc3C2=O)CC1 (configuration not stated)	–	–	1.2	–
O=C(c1ccc(F)cc1)C1CCN(CCC2Cc3ccccc3C2=O)CC1 (configuration not stated)	–	–	7.59	–
O=C(CCCN1CCN(CCC2CCc3ccccc3C2=O)CC1)c1ccc(F)cc1 (configuration not stated)	–	46	44.7	–
O=C1CC(CN2CCC(c3noc4cc(F)ccc34)CC2)Cc2[nH]c3ccccc3c21 (configuration not stated)	–	36	–	Ki [5]: 1.17 nM; Ki [6]: 27.5 nM
CCc1c(C)[nH]c2c1C(=O)CC(CN1CCN(c3ccccc3OC)CC1)C2 (configuration not stated)	–	13	–	–
O=C1CC(CN2CCC(c3noc4cc(F)ccc34)CC2)Cc2sccc21 (racemic) [listing 1 of 2 here]	–	–	0.741	Log Ki [7]: -6.69
O=C1c2ccoc2CCC1CCN1CCN(c2ccccn2)CC1 (configuration not stated)	355	89	676	–
O=C1c2sccc2CCC1CCN1CCC(c2noc3cc(F)ccc23)CC1 (configuration not stated)	–	10	–	–
O=C(CCCN1CCN(CC2CC(=O)c3ccccc32)CC1)c1ccc(F)cc1 (configuration not stated)	–	–	63.1	–
O=C1CC(CN2CCC(c3noc4cc(F)ccc34)CC2)Cc2sccc21 (stereo in doubt; (-)18h)	11.7	–	–	–
O=C(c1ccc(F)cc1)C1CCN(CCC2CCc3ccccc3C2=O)CC1 (configuration not stated)	–	29	33.9	–
COc1ccccc1N1CCN(CCC2CCc3occc3C2=O)CC1 (configuration not stated)	191	3	501	–
O=C(CCCN1CCN(CC2CC(=O)c3ccoc3C2)CC1)c1ccc(F)cc1 (configuration not stated)	–	33	–	–
O=C1CC(CN2CCC(C(=O)c3ccc(F)cc3)CC2)Cc2occc21 (configuration not stated)	–	616	52.5	–
O=C1c2ccsc2CCC1CCN1CCN(c2ccccn2)CC1 (configuration not stated)	174	9.8	490	–

SMILES	Ki [1] [nM]	Ratio [2]	Kb [3] [nM]	other results
O=C(CCCN1CCN(CC2CC(=O)c3ccccc3C2)CC1)c1ccc(F)cc1 (configuration not stated)	–	1780	53.7	Ki [5]: 115 nM
O=C1CC(CN2CCC(c3noc4cc(F)ccc34)CC2)Cc2occc21 (configuration not stated)	–	2950	11.2	Ki [6]: 3980 nM
O=C(c1ccc(F)cc1)C1CCN(CCC2Cc3cc(F)ccc3C2=O)CC1 (configuration not stated)	–	219	7.59	–
O=C1CC(CN2CCC(c3noc4cc(F)ccc34)CC2)Cc2sccc21 (single isomer, unassigned; (+))	11.5	–	–	–
O=C1CC(CN2CCC(c3noc4cc(F)ccc34)CC2)Cc2ccccc21 (configuration not stated)	2.69	–	–	–
O=C1CC(CN2CCN(c3ccccc3)CC2)Cc2occc21 (configuration not stated)	–	1440	–	–
O=C(CCCN1CCN(CCC2Cc3ccccc3C2=O)CC1)c1ccc(F)cc1 (configuration not stated)	–	50	50.1	Ki [5]: 67.6 nM; Ki [6]: > 10000 nM
CCc1c(C)[nH]c2c1C(=O)CC(CN1CCN(CCCC(=O)c3ccc(F)cc3)CC1)C2 (configuration not stated)	912	0.26	–	–
COc1ccccc1N1CCN(CC2CC(=O)c3ccoc3C2)CC1 (configuration not stated)	> 10000	1	–	–
O=C(c1ccc(F)cc1)C1CCN(CCC2CCc3sccc3C2=O)CC1 (configuration not stated)	–	–	0.955	–
O=C(CCCN1CCN(CCC2CCc3sccc3C2=O)CC1)c1ccc(F)cc1 (configuration not stated)	–	–	148	–
O=C(CCCCN1CCN(CC2CC(=O)c3ccoc3C2)CC1)c1ccc(F)cc1 (configuration not stated)	–	25	–	–
O=C1CC(CN2CCC(c3noc4cc(F)ccc34)CC2)Cc2sccc21 (racemic) [listing 2 of 2 here]	–	44	–	–
O=C1CC(CN2CCC(C(=O)c3ccc(F)cc3)CC2)c2ccccc21 (configuration not stated)	–	–	7.41	–
COc1ccccc1N1CCN(CC2CC(=O)c3ccccc3C2)CC1 (configuration not stated)	–	5.5	331	–
O=C(CCCN1CCN(CCC2Cc3cc(F)ccc3C2=O)CC1)c1ccc(F)cc1 (configuration not stated)	53.7	36	–	–
CCc1c(C)[nH]c2c1C(=O)C(CCN1CCN(c3ccccc3OC)CC1)CC2 (configuration not stated)	–	2.5	–	Kb [8]: 31.6 nM
COc1ccccc1N1CCN(CCC2CCc3ccccc3C2=O)CC1 (configuration not stated)	–	5.8	191	–
O=C(CCCN1CCN(CCC2Cc3sccc3C2=O)CC1)c1ccc(F)cc1 (configuration not stated)	–	–	23.4	–
O=C1CC(CN2CCC(C(=O)c3ccc(F)cc3)CC2)Cc2ccccc21 (configuration not stated)	–	–	13.8	–
O=C1CC(CN2CCC(C(=O)c3ccc(F)cc3)CC2)Cc2sccc21 (configuration not stated)	–	–	15.1	–
COc1ccccc1N1CCN(CCC2CCc3sccc3C2=O)CC1 (configuration not stated)	–	–	112	–
COc1ccccc1N1CCN(CC2CC(=O)c3c([nH]c4ccccc34)C2)CC1 (configuration not stated)	–	1.9	–	–
O=C(c1ccc(F)cc1)C1CCN(CCC2CCc3ccsc3C2=O)CC1 (configuration not stated)	–	31	–	Kb [9]: 331 nM
COc1ccccc1N1CCN(CC2CC(=O)c3ccccc32)CC1 (configuration not stated)	–	–	617	–
O=C1CC(CN2CCC(C(=O)c3ccc(F)cc3)CC2)Cc2[nH]c3ccccc3c21 (configuration not stated)	–	65	–	–
